# Laboratory results: ChEMBL document CHEMBL3046780, “Syntheses and herbicidal activity of new triazolopyrimidine-2-sulfonamides as acetohydroxyacid synthase inhibitor” (Bioorg Med Chem, 2010)
# What was measured:
# Eclipta prostrata [1] = assay: Post-emergence herbicidal activity against Eclipta prostrata assessed as growth inhibition at 75 g ai/ha measured 15 days post compound treatment under green house conditions; format: functional; conditions: 360 h, read-out: GI
# Summary of the method: (§1)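 Compounds formulated as 100 g/L emulsifiable concentrate (DMF solvent, Tween-80 emulsifier), diluted with water, sprayed post-emergence on pot-grown weeds in clay soil (pH 6.5, 1.6% organic matter). Seeds sown 1-3 cm deep, grown at 15-30 °C. Dicots were treated at the 2-leaf stage and monocots at the 1-leaf stage. Untreated and DMF-treated controls were included. Injury was rated visually 15 days after treatment.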
# Echinochloa crus-galli = assay: Post-emergence herbicidal activity against Echinochloa crus-galli (barnyard grass) assessed as growth inhibition at 150 g ai/ha measured 15 days post compound treatment under green house conditions; format: functional; conditions: 360 h, read-out: GI; summary of the method: as §1
# Cyperus iria [2] = assay: Post-emergence herbicidal activity against Cyperus iria assessed as growth inhibition at 75 g ai/ha measured 15 days post compound treatment under green house conditions; format: functional; conditions: 360 h, read-out: GI; summary of the method: as §1
# Eclipta prostrata [3] = assay: Post-emergence herbicidal activity against Eclipta prostrata assessed as growth inhibition at 37.5 g ai/ha measured 15 days post compound treatment under green house conditions; format: functional; conditions: 360 h, read-out: GI; summary of the method: as §1
# Cerastium arvense [4] = assay: Post-emergence herbicidal activity against Cerastium arvense assessed as growth inhibition at 150 g ai/ha measured 15 days post compound treatment under green house conditions; format: functional; conditions: 360 h, read-out: GI; summary of the method: as §1
# Digitaria sanguinalis = assay: Post-emergence herbicidal activity against Digitaria sanguinalis (hairy crabgrass) assessed as growth inhibition at 150 g ai/ha measured 15 days post compound treatment under green house conditions; format: functional; conditions: 360 h, read-out: GI; summary of the method: as §1
# Brassica juncea = assay: Post-emergence herbicidal activity against Brassica juncea assessed as growth inhibition at 150 g ai/ha measured 15 days post compound treatment under green house conditions; format: functional; conditions: 360 h, read-out: GI; summary of the method: as §1
# Galium aparine [5] = assay: Post-emergence herbicidal activity against Galium aparine assessed as growth inhibition at 150 g ai/ha measured 15 days post compound treatment under green house conditions; format: functional; conditions: 360 h, read-out: GI; summary of the method: as §1
# Rumex acetosa [6] = assay: Post-emergence herbicidal activity against Rumex acetosa assessed as growth inhibition at 75 g ai/ha measured 15 days post compound treatment under green house conditions; format: functional; conditions: 360 h, read-out: GI; summary of the method: as §1
# Rumex acetosa [7] = assay: Post-emergence herbicidal activity against Rumex acetosa assessed as growth inhibition at 150 g ai/ha measured 15 days post compound treatment under green house conditions; format: functional; conditions: 360 h, read-out: GI; summary of the method: as §1
# Galium aparine [8] = assay: Post-emergence herbicidal activity against Galium aparine assessed as growth inhibition at 37.5 g ai/ha measured 15 days post compound treatment under green house conditions; format: functional; conditions: 360 h, read-out: GI; summary of the method: as §1
# Chenopodium album [9] = assay: Post-emergence herbicidal activity against Chenopodium album assessed as growth inhibition at 150 g ai/ha measured 15 days post compound treatment under green house conditions; format: functional; conditions: 360 h, read-out: GI; summary of the method: as §1
# Galium aparine [10] = assay: Post-emergence herbicidal activity against Galium aparine assessed as growth inhibition at 75 g ai/ha measured 15 days post compound treatment under green house conditions; format: functional; conditions: 360 h, read-out: GI; summary of the method: as §1
# Cerastium arvense [11] = assay: Post-emergence herbicidal activity against Cerastium arvense assessed as growth inhibition at 75 g ai/ha measured 15 days post compound treatment under green house conditions; format: functional; conditions: 360 h, read-out: GI; summary of the method: as §1
# Polygonum humifusum [12] = assay: Post-emergence herbicidal activity against Polygonum humifusum assessed as growth inhibition at 75 g ai/ha measured 15 days post compound treatment under green house conditions; format: functional; conditions: 360 h, read-out: GI; summary of the method: as §1
# Cyperus iria [13] = assay: Post-emergence herbicidal activity against Cyperus iria assessed as growth inhibition at 150 g ai/ha measured 15 days post compound treatment under green house conditions; format: functional; conditions: 360 h, read-out: GI; summary of the method: as §1
# Rumex acetosa [14] = assay: Post-emergence herbicidal activity against Rumex acetosa assessed as growth inhibition at 37.5 g ai/ha measured 15 days post compound treatment under green house conditions; format: functional; conditions: 360 h, read-out: GI; summary of the method: as §1
# Cerastium arvense [15] = assay: Post-emergence herbicidal activity against Cerastium arvense assessed as growth inhibition at 37.5 g ai/ha measured 15 days post compound treatment under green house conditions; format: functional; conditions: 360 h, read-out: GI; summary of the method: as §1
# [16] = molecular target: T1, Acetolactate synthase, chloroplastic (Arabidopsis thaliana, UniProt P17597)
# T1 sequence (P17597 whole entry): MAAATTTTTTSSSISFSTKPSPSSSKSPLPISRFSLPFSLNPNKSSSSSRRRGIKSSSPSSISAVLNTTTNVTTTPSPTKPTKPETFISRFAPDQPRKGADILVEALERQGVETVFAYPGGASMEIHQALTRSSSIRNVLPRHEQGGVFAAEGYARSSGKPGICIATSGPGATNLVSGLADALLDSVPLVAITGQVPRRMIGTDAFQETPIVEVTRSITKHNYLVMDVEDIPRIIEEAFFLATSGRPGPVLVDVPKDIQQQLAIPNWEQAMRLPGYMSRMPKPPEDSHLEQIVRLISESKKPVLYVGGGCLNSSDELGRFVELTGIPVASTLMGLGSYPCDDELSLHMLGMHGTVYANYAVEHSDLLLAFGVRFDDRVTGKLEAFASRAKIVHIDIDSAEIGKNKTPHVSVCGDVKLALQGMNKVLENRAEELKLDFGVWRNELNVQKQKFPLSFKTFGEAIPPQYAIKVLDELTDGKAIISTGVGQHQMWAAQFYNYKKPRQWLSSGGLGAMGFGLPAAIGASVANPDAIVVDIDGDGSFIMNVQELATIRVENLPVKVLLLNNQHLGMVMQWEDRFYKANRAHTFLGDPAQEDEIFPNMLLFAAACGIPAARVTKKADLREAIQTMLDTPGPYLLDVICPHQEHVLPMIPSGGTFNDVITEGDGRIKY
# Eclipta prostrata [17] = assay: Post-emergence herbicidal activity against Eclipta prostrata assessed as growth inhibition at 150 g ai/ha measured 15 days post compound treatment under green house conditions; format: functional; conditions: 360 h, read-out: GI; summary of the method: as §1
# Cyperus iria [18] = assay: Post-emergence herbicidal activity against Cyperus iria assessed as growth inhibition at 37.5 g ai/ha measured 15 days post compound treatment under green house conditions; format: functional; conditions: 360 h, read-out: GI; summary of the method: as §1
# Amaranthus retroflexus [19] = assay: Post-emergence herbicidal activity against Amaranthus retroflexus assessed as growth inhibition at 37.5 g ai/ha measured 15 days post compound treatment under green house conditions; format: functional; conditions: 360 h, read-out: GI; summary of the method: as §1
# Poa annua = assay: Post-emergence herbicidal activity against Poa annua assessed as growth inhibition at 150 g ai/ha measured 15 days post compound treatment under green house conditions; format: functional; conditions: 360 h, read-out: GI; summary of the method: as §1
# Chenopodium album [20] = assay: Post-emergence herbicidal activity against Chenopodium album assessed as growth inhibition at 75 g ai/ha measured 15 days post compound treatment under green house conditions; format: functional; conditions: 360 h, read-out: GI; summary of the method: as §1
# Amaranthus retroflexus [21] = assay: Post-emergence herbicidal activity against Amaranthus retroflexus assessed as growth inhibition at 75 g ai/ha measured 15 days post compound treatment under green house conditions; format: functional; conditions: 360 h, read-out: GI; summary of the method: as §1
# Polygonum humifusum [22] = assay: Post-emergence herbicidal activity against Polygonum humifusum assessed as growth inhibition at 37.5 g ai/ha measured 15 days post compound treatment under green house conditions; format: functional; conditions: 360 h, read-out: GI; summary of the method: as §1
# Chenopodium album [23] = assay: Post-emergence herbicidal activity against Chenopodium album assessed as growth inhibition at 37.5 g ai/ha measured 15 days post compound treatment under green house conditions; format: functional; conditions: 360 h, read-out: GI; summary of the method: as §1
# Polygonum humifusum [24] = assay: Post-emergence herbicidal activity against Polygonum humifusum assessed as growth inhibition at 150 g ai/ha measured 15 days post compound treatment under green house conditions; format: functional; conditions: 360 h, read-out: GI; summary of the method: as §1
# Amaranthus retroflexus [25] = assay: Post-emergence herbicidal activity against Amaranthus retroflexus assessed as growth inhibition at 150 g ai/ha measured 15 days post compound treatment under green house conditions; format: functional; conditions: 360 h, read-out: GI; summary of the method: as §1
Structure (SMILES),inhibition of growth at 75 g/ha (Eclipta prostrata [1]) [%],inhibition of growth at 150 g/ha (Echinochloa crus-galli) [%],inhibition of growth at 75 g/ha (Cyperus iria [2]) [%],inhibition of growth at 37.5 g/ha (Eclipta prostrata [3]) [%],inhibition of growth at 150 g/ha (Cerastium arvense [4]) [%],inhibition of growth at 150 g/ha (Digitaria sanguinalis) [%],inhibition of growth at 150 g/ha (Brassica juncea) [%],inhibition of growth at 150 g/ha (Galium aparine [5]) [%],inhibition of growth at 75 g/ha (Rumex acetosa [6]) [%],inhibition of growth at 150 g/ha (Rumex acetosa [7]) [%],inhibition of growth at 37.5 g/ha (Galium aparine [8]) [%],inhibition of growth at 150 g/ha (Chenopodium album [9]) [%],inhibition of growth at 75 g/ha (Galium aparine [10]) [%],inhibition of growth at 75 g/ha (Cerastium arvense [11]) [%],inhibition of growth at 75 g/ha (Polygonum humifusum [12]) [%],inhibition of growth at 150 g/ha (Cyperus iria [13]) [%],inhibition of growth at 37.5 g/ha (Rumex acetosa [14]) [%],inhibition of growth at 37.5 g/ha (Cerastium arvense [15]) [%],inhibition of growth at 150 g/ha (Eclipta prostrata [17]) [%],inhibition of growth at 37.5 g/ha (Cyperus iria [18]) [%],further results
Cc1ccn2nc(S(=O)(=O)Nc3c(F)cccc3F)nc2n1,≥ 90,50,50,≥ 90,≥ 90,≥ 80,≥ 90,≥ 80,50,≥ 80,50,≥ 90,50,≥ 90,≥ 90,50,50,≥ 90,≥ 90,50,Ki [16]: 0.36 µM; inhibition of growth at 37.5 g/ha (Amaranthus retroflexus [19]): ≥ 90%; inhibition of growth at 150 g/ha (Poa annua): 50%; inhibition of growth at 75 g/ha (Chenopodium album [20]): ≥ 90%; inhibition of growth at 75 g/ha (Amaranthus retroflexus [21]): ≥ 90%; inhibition of growth at 37.5 g/ha (Polygonum humifusum [22]): ≥ 80%; inhibition of growth at 37.5 g/ha (Chenopodium album [23]): 50%; inhibition of growth at 150 g/ha (Polygonum humifusum [24]): ≥ 90%; inhibition of growth at 150 g/ha (Amaranthus retroflexus [25]): ≥ 90%
COC(=O)c1cccc(Cl)c1NS(=O)(=O)c1nc2c(Cl)c(C)nc(C)n2n1,50,< 50,50,50,50,< 50,≥ 90,≥ 80,50,50,≥ 80,≥ 80,≥ 80,50,50,50,50,< 50,≥ 50,50,inhibition of growth at 37.5 g/ha (Amaranthus retroflexus [19]): 50%; inhibition of growth at 150 g/ha (Poa annua): < 50%; inhibition of growth at 75 g/ha (Chenopodium album [20]): ≥ 80%; inhibition of growth at 75 g/ha (Amaranthus retroflexus [21]): 50%; inhibition of growth at 37.5 g/ha (Polygonum humifusum [22]): 50%; inhibition of growth at 37.5 g/ha (Chenopodium album [23]): ≥ 80%; inhibition of growth at 150 g/ha (Polygonum humifusum [24]): 50%; inhibition of growth at 150 g/ha (Amaranthus retroflexus [25]): 50%
Cc1nc(C(F)(F)F)cc2nc(S(=O)(=O)Nc3c(Cl)cccc3Cl)nn12,50,< 50,50,50,50,< 50,≥ 90,≥ 80,≥ 80,≥ 80,50,≥ 90,≥ 80,50,≥ 80,50,≥ 80,< 50,≥ 90,50,Ki [16]: 5.02 µM; inhibition of growth at 37.5 g/ha (Amaranthus retroflexus [19]): < 50%; inhibition of growth at 150 g/ha (Poa annua): < 50%; inhibition of growth at 75 g/ha (Chenopodium album [20]): ≥ 80%; inhibition of growth at 75 g/ha (Amaranthus retroflexus [21]): < 50%; inhibition of growth at 37.5 g/ha (Polygonum humifusum [22]): 50%; inhibition of growth at 37.5 g/ha (Chenopodium album [23]): ≥ 80%; inhibition of growth at 150 g/ha (Polygonum humifusum [24]): ≥ 80%; inhibition of growth at 150 g/ha (Amaranthus retroflexus [25]): < 50%
